V1aR counter – V1a receptor agonism, counter-screen for OXTR agonists. CHO-V1R cells, Fluo-8 calcium fluorescence, agonist mode; 0% DMSO, 100% 3 nM vasopressin. 320,000 tested, 0.25% active. activation, % at 3 µM. P37288;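 active = activation above the mean activation of all tested compounds plus 3 SD, per screening run, cut at about 20% in these data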;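 also: signal is peak over basal fluorescence ratio across a 100 second FLIPR read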
Target sequence (P37288 whole entry, looked up): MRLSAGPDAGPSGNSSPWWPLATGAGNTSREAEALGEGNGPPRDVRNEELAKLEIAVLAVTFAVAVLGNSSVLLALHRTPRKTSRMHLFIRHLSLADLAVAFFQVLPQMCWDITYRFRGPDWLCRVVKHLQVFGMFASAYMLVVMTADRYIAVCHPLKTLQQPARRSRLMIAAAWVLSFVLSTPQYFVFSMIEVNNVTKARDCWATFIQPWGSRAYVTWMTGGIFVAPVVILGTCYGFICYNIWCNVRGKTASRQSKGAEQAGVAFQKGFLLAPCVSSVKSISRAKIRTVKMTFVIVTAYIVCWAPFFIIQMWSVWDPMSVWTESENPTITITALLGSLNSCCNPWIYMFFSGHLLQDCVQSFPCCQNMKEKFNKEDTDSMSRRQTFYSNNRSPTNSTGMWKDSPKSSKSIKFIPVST
OXTR potentiate – human OXTR potentiation. CHO-OTR cells, Fluo-8 calcium fluorescence, potentiator mode; 0% = oxytocin EC15, 100% = EC100. AID 2445. 320,000 tested, 0.061% active. activation, % at 3 µM;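 active = activation above that plate's cutoff, the mean activation of tested compounds plus 3 SD, cut at about 6.6% in these data, passing the limit was not always enough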
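System: human OTR in CHO cells / Also added: sub-maximal oxytocin, roughly EC15 / Control set: EC15 oxytocin low, 75 nM oxytocin high / Schedule: 6 min compound pre-incubation at room temperature, 100 s kinetic read / Compound: single-point 3.0 µM / Replication: singlicate / Technique: Fluo-8 calcium dye fluorescence / Read-out basis: % activation of max/min ratio relative to oxytocin controls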
TAAR1 ag – human TAAR1 agonism; Q96RJ0; CHO RD-HGA16 TAAR1, Fluo-8 calcium fluorescence; vehicle wells 0%, saturating PEA agonist 100%; activation, % at 3 µM; 360,000 tested, 0.99% active;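 active = activation above the mean activation of all test compounds in the run plus 3 SD, cut at about 38% in these data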
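Benchmarks: low control DMSO, high control PEA (EC100); System: CHO RD-HGA16 cells carrying human TAAR1 plus Gα16; Detection: Fluo-8 fluorescence, 5 s baseline then 140 s kinetic read; Schedule: 17-24 h plating, Fluo-8 75 min 37 °C, 30 min RT; Read-out basis: % activation from peak over basal fluorescence ratio, DMSO-to-PEA scaled.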
TAAR1 antagonist – human TAAR1 antagonism | CHO RD-HGA16 TAAR1, Fluo-8 calcium fluorescence, antagonist | AID 624466 | 360,000 tested, 1.5% active | Q96RJ0 | inhibition, % at 3 µM;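 active = inhibition above a per-plate cutoff, the mean inhibition of test compounds on that plate plus 3 SD, cut at about 49% in these data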
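Test system – hTAAR1-expressing CHO RD-HGA16 cells, Gα16-coupled · Reagent – β-PEA at EC80 concentration, post-compound challenge · Compound dosing – 3 µM, single point · Timing – 140 s kinetic read after compound, 140 s after agonist · Detection – Fluo-8 intracellular calcium dye fluorescence, real-time kinetic reads · Control set – DMSO and EC80 PEA controls · Repeats – n of 1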
OXTR agonist – human OXTR agonism. P30559. CHO-OTR cells, Fluo-8 calcium fluorescence; normalized: DMSO 0%, oxytocin 100%. activation, % at 3 µM. 320,000 tested, 0.32% active. AID 2435;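 active = activation above the mean of all tested compounds plus 3 SD, cutoff set per screening run, cut at about 20% in these data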;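 also: peak over basal fluorescence ratio from a 100 s FLIPR kinetic read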
Hits are given with their value; - = inactive; . = no result shown. The list is not random: actives were taken first. Their share in the collection is about 2.3%.

SMILES	V1aR counter	OXTR potentiate	TAAR1 ag	TAAR1 antagonist	OXTR agonist
O=C(Cc1ccc(Cl)cc1)Nc1ccc(SC(F)F)cc1	-	-	-	55	-
COc1ccc(CCNc2c(N)n(Cc3ccccc3)c(=O)[nH]c2=O)cc1OC	-	-	-	-	-
N#Cc1ccc(Oc2ccc(C#N)c(C#N)c2)cc1C#N	.	.	-	-	.
COc1ccc(NC(=O)/C(Cl)=C(/Cl)S(=O)Cc2ccc(Cl)cc2)cn1 (centres undefined)	.	.	-	51.7	.
CCCc1cc(=O)oc2c3c(cc(OCC(=O)NCc4ccccn4)c12)OC(C)(C)CC3	-	-	-	49.2	-
Cc1c(NC(=O)c2ccc(S(=O)(=O)N3CCOCC3)cc2)c(=O)n(-c2ccccc2)n1C	-	-	-	-	-
CCCCCCCCOC(=O)c1c(CSC(=N)N)n(C)c2cc(Br)c(OC(C)=O)cc12	-	-	90	-	-
O=C(NC(c1ccc(-c2ccccc2)cc1)c1cnccn1)C1CCN(CCN2C(=O)c3ccccc3C2=O)CC1 (centres undefined)	.	.	-	-	.
COC(=O)c1sccc1Oc1c(Cl)cccc1[N+](=O)[O-]	-	-	-	-	-
CCN(CC)c1ccc(/C=C(/C#N)C(=O)NCc2ccccc2)o1	26	-	54	54	29
Cc1ccccc1C(=O)NC1CCCCN(C)C1=O (centres undefined)	.	.	-	-	.
CC(=O)c1cccc(NC(=O)COC(=O)c2cccc(N3C(=O)c4ccccc4C3=O)c2)c1	-	-	-	48.9	-
N/C(Cc1ccc(Cl)cc1Cl)=N\OC(=O)c1ccc(Br)o1	-	-	-	-	-
Cc1ccccc1Nc1nc(N)nc(CSc2nc3ccccc3c(=O)n2C)n1	-	-	-	59	-
Cc1ccnc(SCCn2c(N3CCN(c4ccccc4)CC3)nc3c2c(=O)[nH]c(=O)n3C)n1	-	-	-	51	-
Cc1ccc(S(=O)(=O)CCC(=O)NCCN2C(=O)S/C(=C\c3ccccc3)C2=O)cc1	-	-	-	55	-
CCN(CC)S(=O)(=O)c1ccc(/C=C/C(=O)Nc2ccc(Br)cc2F)cc1	-	-	-	53	-
Cc1cc(N2CCN(C(=O)OC(C)(C)C)C[C@H]2C)ccc1N1C[C@@H](C)O[C@@H](C)C1	.	.	-	-	.
CCCN(CCC)S(=O)(=O)c1ccc(C(=O)N2CCC(=O)c3ccccc32)cc1	-	-	-	60	-
C=CCn1c(SCC(=O)N2CCCC2=O)nc2sc(CC)cc2c1=O	40	-	-	-	38
CCOC(=O)/C(=C\c1ccc(Cl)cc1)c1nc2sc(C)c(C)c2c(=O)[nH]1	-	-	-	92	-
N=C1/C(=C/c2ccc(-c3cccc(C(=O)O)c3)o2)C(=O)N=C2SC=C(c3ccccc3)N12	-	-	-	71	-
O=C(Cc1ccc(Cl)c(Cl)c1)Nc1ccccc1N1CCOCC1	-	-	-	-	-
O=C(O)CCCCCN1C(=O)/C(=C\c2ccc(-c3ccc(Cl)cc3)o2)SC1=S	-	-	-	-	-
CC1(C)CC(NC(=O)C2CCN(S(=O)(=O)c3cccc(C(F)(F)F)c3)CC2)CC(C)(C)N1	-	-	-	-	-
SMILES	V1aR counter	OXTR potentiate	TAAR1 ag	TAAR1 antagonist	OXTR agonist
C=CCc1cccc2cc(C(=O)NNC(=O)CC#N)c(=O)oc12	-	-	-	-	-
O=C(O)c1cccc(-n2sc3ccccc3c2=O)c1	-	-	-	-	-
CC(C)(C)OC(=O)N(Cc1ccccc1)Cc1ccc(OCc2cccc(NC(=O)C3CC3)c2)cc1	.	.	-	52.6	.
CCOC(=O)C1(Cc2ccccc2C)CCCN(C(=O)c2ccccn2)C1 (centres undefined)	-	-	-	-	-
COc1cc(/C=C/C(=O)/C=C(O)/C=C/c2ccc(O)c(OC)c2)ccc1O	40.9	-	43.9	65.3	32.8
Cc1nn(CC(=O)NC2CC2)c(C)c1S(=O)(=O)N(C)C	.	.	-	-	.
O=C(O)c1cc(NC(=O)c2ccc(Cl)c([N+](=O)[O-])c2)cc(C(=O)O)c1	-	-	-	-	-
CCOC(=O)c1cc[nH]c1CC(=O)NC	-	-	-	-	-
COC(=O)[C@@H]1CCCN1Cc1c(C(=O)N2CCOCC2)nc2c(C)cccn12	-	-	-	-	-
CN1/C(=C/C2CC(=O)N(c3cccc4ccccc34)C2=O)C(C)(C)c2ccccc21 (centres undefined)	-	-	-	50	-
COC(=O)c1sc(NC(=S)NC(=O)c2ccc(F)cc2)nc1C	-	-	-	-	-
COc1cccc(C(=O)N[C@H](C(=O)N2CCC[C@H]2C(=O)NCc2ccccc2)c2ccccc2)c1	.	.	-	-	.
Cc1ccc(-c2c(C#N)c(N)n(-c3ccc(C)cc3)c(=O)c2C#N)cc1	-	-	-	-	-
COc1cc(/C=C2\COC/C(=C\c3cc(OC)c(OC)c(OC)c3)C2=O)cc(OC)c1OC	.	.	-	53.4	.
O=C(CC1c2ccccc2C=C(c2ccsc2)N1c1ccc(-c2cccnc2)cc1)C1CC1 (centres undefined)	.	.	-	-	.
CCCCC/C=C\C/C=C\C/C=C\C/C=C\CCCC(=O)O	-	9.6	.	.	-
CC(C)C[C@H]1CNC(=O)C(=O)N1C[C@@H]1CCCN1C[C@H](Cc1ccccc1)N1C[C@H](CC(C)C)N(CC2CCCCC2)C(=O)C1=O	.	.	-	-	.
COc1ccccc1N(C(C)=O)C1=C(Cl)C(=O)c2ccccc2C1=O	.	.	-	57	.
Cc1ccc(N(C)S(=O)(=O)c2c[nH]c3ccc([N+](=O)[O-])cc23)cc1	-	-	-	50.6	-
O=C(NCCN1C(=O)S/C(=C\c2ccccc2F)C1=O)C1CC(=O)N(Cc2ccccc2)C1 (centres undefined)	-	-	-	54	-
COCCCNC(=O)C[C@H]1C[C@@]2(C(=O)OC)C(=C[C@H](C(C)(C)C)O[C@@H]2C)N(CCc2ccc(OC)c(OC)c2)C1=O	.	.	-	-	.
CC(=O)Nc1ccc(-c2cc(N)n(-c3ccccc3)n2)cc1	-	-	-	-	-
COc1ccc(/C=C2/C(=O)N(c3c(F)c(F)c(F)c(F)c3F)N=C2C)cc1	-	-	42	-	-

Compound activity from PubChem.
